Activity calls are given as the source filed them. The rule behind the calls is not given here.
What was measured:
[1] = test system: Plasmodium yoelii nigeriensis; assay: Antimalarial activity in multidrug-resistant Plasmodium yoelii nigeriensis infected Swiss mouse assessed as suppression of parasitaemia at 96 mg/kg, po two devided dose daily for 4 days; format: functional
In short: (§1)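 Swiss mice of either sex (20 2 g) inoculated ip with 1 × 10⁶ MDR P. yoelii nigeriensis parasites on day 0. Five mice per dose, given oral doses in groundnut oil from day 0 to 3, twice daily. Parasitaemia read from thin blood smears on day 4. Suppression = [(C − T)/C] × 100 versus untreated controls. 100% means no parasites seen in 50 oil-immersion fields.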

[2] = test system: Plasmodium yoelii nigeriensis; assay: Antimalarial activity in multidrug-resistant Plasmodium yoelii nigeriensis infected Swiss mouse assessed as suppression of parasitaemia at 24 mg/kg, po two devided dose daily for 4 days; format: functional; in short: as §1
[3] = test system: Plasmodium yoelii nigeriensis; assay: Antimalarial activity in multidrug-resistant Plasmodium yoelii nigeriensis infected Swiss mouse assessed as suppression of parasitaemia at 48 mg/kg, po two devided dose daily for 4 days; format: functional; in short: as §1
[4] = Lipophilicity, log P of the compound; format: physicochemical; details: octanol/water
In short: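 log P calculated in silico, not measured experimentally.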

[5] = test system: Plasmodium yoelii nigeriensis; assay: Antimalarial activity in multidrug-resistant Plasmodium yoelii nigeriensis infected Swiss mouse assessed as disease cure at 48 mg/kg, po two devided dose daily for 4 days by 28 day survival assay; format: functional, organism-based; parameters: dose 48 mg/kg
In short: (§2)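 Swiss mice of either sex (20 2 g) inoculated ip with 1 × 10⁶ MDR P. yoelii nigeriensis (chloroquine-, mefloquine-, halofantrine-resistant) parasites on day 0. Five mice per dose. Oral dosing in groundnut oil (0.1 mL per dose) from day 0 to 3, as two divided doses daily. Thin blood smears on day 4, then twice weekly to day 28. Mice without patent infection by day 28 scored cured; % protection = fraction of mice cured. β-arteether as positive control.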

[6] = test system: Plasmodium yoelii nigeriensis; assay: Antimalarial activity in multidrug-resistant Plasmodium yoelii nigeriensis infected Swiss mouse assessed as disease cure at 96 mg/kg, po two devided dose daily for 4 days by 28 day survival assay; format: functional; in short: as §2
[7] = test system: Plasmodium yoelii nigeriensis; assay: Antimalarial activity in multidrug-resistant Plasmodium yoelii nigeriensis infected Swiss mouse assessed as disease cure at 24 mg/kg, po two devided dose daily for 4 days by 28 day survival assay; format: functional; in short: as §2
[8] = test system: Plasmodium yoelii nigeriensis; assay: Antimalarial activity in multidrug-resistant Plasmodium yoelii nigeriensis infected Swiss mouse assessed as suppression of parasitaemia at 12 mg/kg, po two devided dose daily for 4 days; format: functional; in short: as §1
[9] = test system: Plasmodium yoelii nigeriensis; assay: Antimalarial activity in multidrug-resistant Plasmodium yoelii nigeriensis infected Swiss mouse assessed as disease cure at 12 mg/kg, po two devided dose daily for 4 days by 28 day survival assay; format: functional, organism-based; parameters: dose 12 mg/kg; in short: as §2

C=C(c1ccc(Br)cc1)[C@@H]1CO[C@@]2(CC[C@@]3(C)[C@H](CC[C@@H]4[C@@H]3CC[C@]3(C)[C@@H](C(C)=O)CC[C@@H]43)C2)OO1 (relative stereo; form 1) [listing 1 of 2 here] gave an Activity ([1]; 96 mg/kg) of 100%, an Activity [2] of 100% and an Activity [3] of 100%. For the same molecule, the logP [4] was 8.03.
C=C(c1ccc(F)cc1)[C@@H]1CO[C@@]2(CC[C@@]3(C)[C@H](CC[C@@H]4[C@@H]3CC[C@]3(C)[C@@H](C(C)=O)CC[C@@H]43)C2)OO1 (relative stereo; form 1) [listing 1 of 2 here] gave an Activity ([3]; 48 mg/kg) of 88.03%.
For C=C(c1ccc(Br)cc1)[C@@H]1CO[C@@]2(CC[C@@]3(C)[C@H](CC[C@@H]4[C@@H]3CC[C@]3(C)[C@@H](C(C)=O)CC[C@@H]43)C2)OO1 (relative stereo; form 1) [listing 2 of 2 here], the Activity [5] was “inactive”, the Activity [6] was “Active” and the Activity [7] was “inactive”.
For C=C(c1ccc(F)cc1)[C@@H]1CO[C@@]2(CC[C@@]3(C)[C@H](CC[C@@H]4[C@@H]3CC[C@]3(C)[C@@H](C(C)=O)CC[C@@H]43)C2)OO1 (relative stereo; form 1) [listing 2 of 2 here], the Activity [5] was “inactive”.
In the case of C=C(c1ccccc1)[C@@H]1CO[C@@]2(CC[C@@]3(C)[C@H](CC[C@@H]4[C@@H]3CC[C@]3(C)[C@@H](O)CC[C@@H]43)C2)OO1 (relative stereo; form 2) [listing 1 of 2 here], the Activity ([1]; 96 mg/kg) is reported as 100%, the Activity [2] is reported as 100% and the Activity [8] is reported as 88.7%. It also gave an Activity [3] of 100% and a logP [4] of 6.44.
Work on C=C(c1ccc(F)cc1)[C@@H]1CO[C@@]2(CC[C@@]3(C)[C@H](CC[C@@H]4[C@@H]3CC[C@]3(C)[C@@H](O)CC[C@@H]43)C2)OO1 (relative stereo; form 2) [listing 1 of 2 here] yielded an Activity [1] of 100%, an Activity [2] of 100% and an Activity [8] of 95.48%. The Activity [3] was 100% and the logP [4] was 6.66.
Molecule C=C(c1ccc(Br)cc1)[C@@H]1CO[C@@]2(CC[C@@]3(C)[C@H](CC[C@@H]4[C@@H]3CC[C@]3(C)[C@@H](O)CC[C@@H]43)C2)OO1 (relative stereo; form 2) [listing 1 of 2 here] has an Activity ([1]; 96 mg/kg) of 100%, an Activity [2] of 100% and an Activity [8] of 44.5%. It also gave an Activity [3] of 100% and a logP [4] of 7.27.
C=C(c1ccccc1)[C@@H]1CO[C@@]2(CC[C@@]3(C)[C@H](CC[C@@H]4[C@@H]3CC[C@]3(C)[C@@H](C(C)=O)CC[C@@H]43)C2)OO1 (relative stereo; form 2) [listing 1 of 2 here] gave an Activity ([1]; 96 mg/kg) of 100%, an Activity [2] of 100% and an Activity [3] of 100%. It also gave a logP [4] of 7.2 and an Activity [7] of 60%.
C=C(c1ccc(F)cc1)[C@@H]1CO[C@@]2(CC[C@@]3(C)[C@H](CC[C@@H]4[C@@H]3CC[C@]3(C)[C@@H](C(C)=O)CC[C@@H]43)C2)OO1 (relative stereo; form 2) [listing 1 of 2 here] showed an Activity [1] of 100%, an Activity [2] of 100% and an Activity ([3]; 48 mg/kg) of 100%. It also gave a logP [4] of 7.36 and an Activity [7] of 60%.
Work on C=C(c1ccc(Cl)cc1)[C@@H]1CO[C@@]2(CC[C@@]3(C)[C@H](CC[C@@H]4[C@@H]3CC[C@]3(C)[C@@H](C(C)=O)CC[C@@H]43)C2)OO1 (relative stereo; form 2) [listing 1 of 2 here] yielded an Activity ([1]; 96 mg/kg) of 100%, an Activity [2] of 100% and an Activity [3] of 100%. It also gave a logP [4] of 7.76 and an Activity [7] of 60%.
C=C(c1ccccc1)[C@@H]1CO[C@@]2(CC[C@@]3(C)[C@H](CC[C@@H]4[C@@H]3CC[C@]3(C)[C@@H]([C@H](C)C(C)=O)CC[C@@H]43)C2)OO1 (relative stereo; form 2) showed an Activity [6] of 60% and an Activity ([1]; 96 mg/kg) of 100%.
C=C(c1ccc(F)cc1)[C@@H]1CO[C@@]2(CC[C@@]3(C)[C@H](CC[C@@H]4[C@@H]3CC[C@]3(C)[C@@H]([C@H](C)C(C)=O)CC[C@@H]43)C2)OO1 (relative stereo; form 2) gave an Activity [6] of 60% and an Activity ([1]; 96 mg/kg) of 100%.
For C=C(c1ccccc1)[C@@H]1CO[C@@]2(CC[C@@]3(C)[C@H](CC[C@@H]4[C@@H]3CC[C@]3(C)[C@@H]([C@H](C)CCC(=O)OC)CC[C@@H]43)C2)OO1 (relative stereo; form 2), the Activity ([1]; 96 mg/kg) was 43.56%.
In the case of C=C(c1ccc(Br)cc1)[C@@H]1CO[C@@]2(CC[C@@]3(C)[C@H](CC[C@@H]4[C@@H]3CC[C@]3(C)[C@@H](O)CC[C@@H]43)C2)OO1 (relative stereo; form 2) [listing 2 of 2 here], the Activity [5] is reported as “Active”, the Activity [9] is reported as “inactive” and the Activity [6] is reported as “Active”. The Activity [7] was “Active”.
With C=C(c1ccc(Cl)cc1)[C@@H]1CO[C@@]2(CC[C@@]3(C)[C@H](CC[C@@H]4[C@@H]3CC[C@]3(C)[C@@H](C(C)=O)CC[C@@H]43)C2)OO1 (relative stereo; form 2) [listing 2 of 2 here] the Activity [5] was “Active” and the Activity [6] was “Active”.
For C=C(c1ccc(F)cc1)[C@@H]1CO[C@@]2(CC[C@@]3(C)[C@H](CC[C@@H]4[C@@H]3CC[C@]3(C)[C@@H](C(C)=O)CC[C@@H]43)C2)OO1 (relative stereo; form 2) [listing 2 of 2 here], the Activity [5] was “Active” and the Activity [6] was “Active”.
In the case of C=C(c1ccc(F)cc1)[C@@H]1CO[C@@]2(CC[C@@]3(C)[C@H](CC[C@@H]4[C@@H]3CC[C@]3(C)[C@@H](O)CC[C@@H]43)C2)OO1 (relative stereo; form 2) [listing 2 of 2 here], the Activity [5] is reported as “Active”, the Activity [9] is reported as “inactive” and the Activity [6] is reported as “Active”. The Activity [7] was “Active”.
For C=C(c1ccccc1)[C@@H]1CO[C@@]2(CC[C@@]3(C)[C@H](CC[C@@H]4[C@@H]3CC[C@]3(C)[C@@H](C(C)=O)CC[C@@H]43)C2)OO1 (relative stereo; form 2) [listing 2 of 2 here], the Activity [5] was “Active” and the Activity [6] was “Active”.
For C=C(c1ccccc1)[C@@H]1CO[C@@]2(CC[C@@]3(C)[C@H](CC[C@@H]4[C@@H]3CC[C@]3(C)[C@@H](O)CC[C@@H]43)C2)OO1 (relative stereo; form 2) [listing 2 of 2 here], the Activity [5] was “Active”, the Activity [9] was “inactive” and the Activity [6] was “Active”. The Activity [7] was “Active”.
In the case of CCO[C@H]1O[C@@H]2O[C@@]3(C)CC[C@H]4[C@H](C)CC[C@@H]([C@H]1C)[C@@]24OO3 [ARTEMOTIL], the Activity [5] is reported as “Active”, the Activity [2] is reported as 100% and the Activity [3] is reported as 100%. For the same molecule, the Activity [7] was 20%.

— ChEMBL document CHEMBL2177062, “Bile acid-based 1,2,4-trioxanes: synthesis and antimalarial assessment” (J Med Chem, 2012)
